Data set [1] has as its system A549. Nature of the data set: Cytotoxicity against human A549 cells assessed as reduction in cell viability after 72 hrs by resazurin dye based fluorescence analysis. In kind it is functional. The following applies: A549, 72 h. The method in brief: (§1)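 A549 (non-small-cell lung) and PC3 (prostate) human cancer cells from ATCC. Viability was read after 72 h, in triplicate. Runs were either a single 80 μM concentration or a dose-response. Actinomycin D served as the positive control.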
(In general: The colour change of resazurin is a common sign of viable cells or microbes.)

Data set [2] has as its system PC-3. Nature of the data set: Cytotoxicity against human PC3 cells assessed as reduction in cell viability after 72 hrs by resazurin dye based fluorescence analysis. In kind it is functional. The following applies: PC-3, 72 h. The method in brief:
as §1

The target of data set [3] is Eukaryotic translation initiation factor 4E-binding protein 1 (Homo sapiens) (UniProt Q13541). Briefly: Inhibition of 4E-BP1 phosphorylation in human HCT116 cells at 2 uM after 6 hrs by Western blot analysis. The data set is classed as cell-based. The conditions noted are these: HCT-116. In outline:
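HCT116 cells were treated 6 h with 2 μM compound or with DMSO as negative control. Lysate was run on SDS-PAGE, blotted to PVDF and probed for phospho-4E-BP1 (Thr37/46, Ser65, Thr70), with chemiluminescent detection.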
(Immunoblotting shows a protein as a band on a membrane.)

The nature of data set [4]: Toxicity in axolotl embryo at 1 uM after 7 days by tail regeneration assay. The following applies: ambystoma mexicanum, 168 h, time 7 day. In outline:
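Stage 42 embryos manually hatched, anaesthetised with benzocaine, given 2 mm tail amputations, then reared with or without test agent in artificial pond water at 18–19 °C for 7 days postamputation. Imaged at 0 and 7 DPA. Agents dissolved in DMSO, 0.1% final DMSO. Vehicle served as negative control, geldanamycin as positive control.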

The subject of a further data set is Staphylococcus aureus. Nature of the data set: Antibacterial activity against Staphylococcus aureus ATCC 6538 at <= 133 uM incubated for 16 hrs. The conditions noted are these: dose microM <=133, time 16.0 hrs. In kind it is functional, organism-based. The method in brief: (§2)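 Microbial strains from ATCC or NRRL, tested in triplicate with a top concentration of 133 μM. Positive controls were kanamycin and ampicillin (S. aureus, M. luteus, S. enterica, E. coli) and amphotericin B (S. cerevisiae).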

For a further data set, the system named is Micrococcus luteus. Briefly: Antibacterial activity against Micrococcus luteus NRRL B-287 at <= 133 uM incubated for 16 hrs. In kind it is functional, organism-based. The conditions noted are these: dose microM <=133, time 16.0 hrs. The method in brief:
as §2

The subject of the next data set is Bacillus spizizenii. Nature of the data set: Antibacterial activity against Bacillus subtilis ATCC 6633 at <= 133 uM incubated for 16 hrs. In kind it is functional, organism-based. The conditions noted are these: dose microM <=133, time 16.0 hrs. The method in brief: as §2
A further data set has as its system Mycolicibacterium aurum. Briefly: Antibacterial activity against Mycobacterium aurum ATCC 23366 at <= 133 uM incubated for 16 hrs. The data set is classed as functional, organism-based. The following applies: dose microM <=133, time 16.0 hrs. The method in brief:
as §2

The test system of another data set is Escherichia coli. Nature of the data set: Antibacterial activity against Escherichia coli NRRL B-3708 at <= 133 uM incubated for 16 hrs. The following applies: dose microM <=133, time 16.0 hrs. The data set is classed as functional, organism-based. The method in brief:
as §2

The next data set concerns Salmonella enterica. Briefly: Antibacterial activity against Salmonella enterica ATCC 10708 at <= 133 uM incubated for 16 hrs. The data set is classed as functional, organism-based. The conditions noted are these: dose microM <=133, time 16.0 hrs. The method in brief:
as §2

The next data set concerns Saccharomyces cerevisiae. Nature of the data set: Antifungal activity against Saccharomyces cerevisiae ATCC 204508 at <= 133 uM after 16 hrs. The data set is classed as functional, organism-based. The following applies: dose microM <=133, time 16.0 hrs. The method in brief:
as §2

Data set [5] has as its system A549. Nature of the data set: Cytotoxicity against human A549 cells assessed as reduction in cell viability at 80 uM after 72 hrs by resazurin dye based fluorescence analysis. The data set is classed as functional. In outline: as §1
Data set [6] deals with PC-3. Briefly: Cytotoxicity against human PC3 cells assessed as reduction in cell viability at 80 uM after 72 hrs by resazurin dye based fluorescence analysis. The data set is classed as functional. The method in brief: as §1

Usually IC50 stands for the concentration needed to halve the response being measured.

Activity calls are given as the source filed them. The rule behind the calls is not given here.

Chain of Eukaryotic translation initiation factor 4E-binding protein 1 (Homo sapiens) (Q13541 whole entry): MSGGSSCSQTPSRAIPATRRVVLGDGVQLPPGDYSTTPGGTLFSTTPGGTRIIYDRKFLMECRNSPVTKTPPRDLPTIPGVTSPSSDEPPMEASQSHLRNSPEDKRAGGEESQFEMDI

As to `C[C@@H]1O[C@@H](O[C@H]2[C@H](O)C[C@H](c3ccc4c(c3O)C(=O)C3=C(C4=O)[C@@]4(O)C(=O)C[C@](C)(O[C@H]5CC[C@H](O[C@H]6C=CC(=O)[C@H](C)O6)[C@H](C)O5)C[C@@]4(O)C=C3)O[C@@H]2C)C=CC1=O` [SAQUAYAMYCINS A], the IC50 with A549 [1] and with PC-3 [2] was less than 0.5 µM throughout. In addition, the inhibition result in data set [3] is “Active”. The Activity entry in data set [4] is on record as “Toxic”.
For `CC(=O)OC(=O)C(O)/C(C)=C\c1c(O)cc2c(c1O)C(=O)c1cccc(O)c1C2=O` (stereo not drawn), the result with Staphylococcus aureus, in the data set with Micrococcus luteus, with Bacillus spizizenii, in the data set on Mycolicibacterium aurum, in the data set with Escherichia coli and with Salmonella enterica was inactive. The result in the data set with Saccharomyces cerevisiae, in the data set on A549 [5] and in the data set on PC-3 [6] was inactive.

The values above are taken from ChEMBL document CHEMBL4811313, “Himalaquinones A-G, Angucyclinone-Derived Metabolites Produced by the Himalayan Isolate Streptomyces sp. PU-MM59” (J Nat Prod, 2021).
